{
  "source": "ChEMBL document CHEMBL1141227",
  "about": "“Rhodamine-labeled 2beta-carbomethoxy-3beta-(3,4-dichlorophenyl)tropane analogues as high-affinity fluorescent probes for the dopamine transporter” (J Med Chem, 2005)",
  "type_in_all_cases": "cell-based, COS-7",
  "key": {"[1]": {"biological_target": "T1, Sodium-dependent dopamine transporter (Homo sapiens, UniProt Q01959)", "T1 sequence (Q01959 whole entry)": "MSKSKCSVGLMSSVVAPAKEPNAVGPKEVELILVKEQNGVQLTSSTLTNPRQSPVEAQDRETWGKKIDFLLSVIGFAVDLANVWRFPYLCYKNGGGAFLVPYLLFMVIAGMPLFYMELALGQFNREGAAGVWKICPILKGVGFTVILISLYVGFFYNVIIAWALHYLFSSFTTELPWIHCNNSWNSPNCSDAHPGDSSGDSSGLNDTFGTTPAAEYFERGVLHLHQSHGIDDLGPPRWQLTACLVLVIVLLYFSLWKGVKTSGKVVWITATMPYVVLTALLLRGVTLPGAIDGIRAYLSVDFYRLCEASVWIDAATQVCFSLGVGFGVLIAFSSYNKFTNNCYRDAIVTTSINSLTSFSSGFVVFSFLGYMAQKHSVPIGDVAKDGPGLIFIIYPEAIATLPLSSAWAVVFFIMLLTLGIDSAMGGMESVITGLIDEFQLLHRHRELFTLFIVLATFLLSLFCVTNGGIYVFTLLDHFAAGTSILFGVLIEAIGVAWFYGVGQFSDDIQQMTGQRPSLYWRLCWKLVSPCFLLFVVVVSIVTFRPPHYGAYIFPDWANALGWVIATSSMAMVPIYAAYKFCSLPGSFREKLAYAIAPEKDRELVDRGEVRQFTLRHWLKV", "assay": "Displacement of [3H]dopamine from human DAT expressed in COS7 cells", "method_in_brief": "(§1)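 Ki derived from inhibition of radiolabelled substrate uptake into COS-7 cells transiently expressing hDAT or hNET ([3H]dopamine) or hSERT ([3H]5-HT). […] Three to six experiments in triplicate, mean with SE interval.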"}, "[2]": {"biological_target": "T1, Sodium-dependent dopamine transporter", "assay": "Displacement of [3H]CFT from human DAT expressed in COS7 cells", "method_in_brief": "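Competition binding on intact COS-7 cells transiently expressing hDAT, with [3H]CFT (2β-carbomethoxy-3β-(4-fluorophenyl)tropane) as radioligand. Ki from nonlinear regression, using a KD for [3H]CFT determined in parallel. Mean of two to three experiments in triplicate, with SE interval.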"}, "[3]": {"biological_target": "Sodium-dependent noradrenaline transporter (Homo sapiens, UniProt P23975)", "sequence (P23975 whole entry)": "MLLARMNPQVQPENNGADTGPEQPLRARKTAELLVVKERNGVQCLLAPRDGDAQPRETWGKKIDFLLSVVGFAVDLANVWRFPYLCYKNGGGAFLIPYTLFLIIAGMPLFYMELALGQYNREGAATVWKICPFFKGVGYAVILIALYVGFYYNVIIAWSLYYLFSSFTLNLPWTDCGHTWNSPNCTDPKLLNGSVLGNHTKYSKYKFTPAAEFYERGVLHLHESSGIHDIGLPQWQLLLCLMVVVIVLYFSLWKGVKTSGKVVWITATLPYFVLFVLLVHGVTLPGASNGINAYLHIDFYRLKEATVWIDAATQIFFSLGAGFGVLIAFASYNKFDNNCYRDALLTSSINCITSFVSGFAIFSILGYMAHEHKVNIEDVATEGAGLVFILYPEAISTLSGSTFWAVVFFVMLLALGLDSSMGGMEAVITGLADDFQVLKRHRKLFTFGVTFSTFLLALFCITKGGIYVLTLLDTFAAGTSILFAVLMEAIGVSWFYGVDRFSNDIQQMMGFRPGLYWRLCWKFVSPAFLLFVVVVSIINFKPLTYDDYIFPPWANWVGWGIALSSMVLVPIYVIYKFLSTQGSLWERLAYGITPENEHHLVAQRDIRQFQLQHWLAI", "assay": "Displacement of [3H]dopamine from human NET expressed in COS7 cells", "method_in_brief": "as §1"}, "[4]": {"biological_target": "Sodium-dependent serotonin transporter (Homo sapiens, UniProt P31645)", "sequence (P31645 whole entry)": "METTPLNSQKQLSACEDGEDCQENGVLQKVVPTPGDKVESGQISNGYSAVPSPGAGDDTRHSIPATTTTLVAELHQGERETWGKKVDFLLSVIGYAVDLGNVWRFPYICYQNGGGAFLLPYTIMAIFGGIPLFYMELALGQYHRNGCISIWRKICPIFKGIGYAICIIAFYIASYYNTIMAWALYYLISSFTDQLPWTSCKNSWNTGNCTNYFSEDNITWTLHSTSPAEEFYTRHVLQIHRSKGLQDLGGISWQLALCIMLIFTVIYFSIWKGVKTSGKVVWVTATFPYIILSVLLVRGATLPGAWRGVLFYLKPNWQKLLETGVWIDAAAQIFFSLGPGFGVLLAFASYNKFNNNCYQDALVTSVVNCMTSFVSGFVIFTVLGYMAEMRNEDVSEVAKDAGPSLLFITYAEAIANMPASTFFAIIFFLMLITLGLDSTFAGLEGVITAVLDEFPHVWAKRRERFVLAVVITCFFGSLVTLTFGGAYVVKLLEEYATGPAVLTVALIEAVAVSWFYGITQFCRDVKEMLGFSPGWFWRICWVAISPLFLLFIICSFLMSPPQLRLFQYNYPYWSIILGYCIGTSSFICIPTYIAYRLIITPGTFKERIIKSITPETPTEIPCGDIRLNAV", "assay": "Displacement of [3H]5HT from human SERT expressed in COS7 cells", "method_in_brief": "as §1"}},
  "note": "pKi: −log10 of the molar value.",
  "data": [
    {"compound": "CCN(CC)c1ccc2c(-c3ccc(S(=O)(=O)NCCCCCC(=O)NCCN4C5CCC4[C@@H](C(=O)OC)[C@@H](c4ccc(Cl)c(Cl)c4)C5)cc3S(=O)(=O)[O-])c3ccc(=[N+](CC)CC)cc-3oc2c1", "note": "(some centres undefined)", "values": [
      {"measurement": "pKi", "setting": "[1]", "result": 7.21},
      {"measurement": "pKi", "setting": "[2]", "result": 7.74},
      {"measurement": "pKi", "setting": "[3]", "result": 6.71},
      {"measurement": "pKi", "setting": "[4]", "result": 6.41}
    ]},
    {"compound": "COC(=O)[C@@H]1C2CCC(C[C@@H]1c1ccc(Cl)c(Cl)c1)N2CCNC(=O)CCCN1CCCc2cc3c(cc21)C(C)(C)C1=CC(=[N+](C)C)C=CC1=C3", "note": "(some centres undefined)", "values": [
      {"measurement": "pKi", "setting": "[1]", "result": 6.60},
      {"measurement": "pKi", "setting": "[2]", "result": 7.30},
      {"measurement": "pKi", "setting": "[3]", "result": 6.51},
      {"measurement": "pKi", "setting": "[4]", "result": 6.64}
    ]},
    {"compound": "CCN(CC)c1ccc2c(-c3ccc(S(=O)(=O)NC[C@H]4CC[C@H](C(=O)NCCN5C6CCC5[C@@H](C(=O)OC)[C@@H](c5ccc(Cl)c(Cl)c5)C6)CC4)cc3S(=O)(=O)[O-])c3ccc(=[N+](CC)CC)cc-3oc2c1", "note": "(some centres undefined)", "values": [
      {"measurement": "pKi", "setting": "[1]", "result": 6.36},
      {"measurement": "pKi", "setting": "[3]", "result": 6.20},
      {"measurement": "pKi", "setting": "[4]", "result": 6.15}
    ]},
    {"compound": "CCN(CC)c1ccc2c(-c3ccc(S(=O)(=O)NCCCCCC(=O)NCCOC(=O)[C@@H]4C5CCC(C[C@@H]4c4ccc(Cl)c(Cl)c4)N5C)cc3S(=O)(=O)[O-])c3ccc(=[N+](CC)CC)cc-3oc2c1", "note": "(some centres undefined)", "values": [
      {"measurement": "pKi", "setting": "[1]", "result": 7.14},
      {"measurement": "pKi", "setting": "[2]", "result": 7.57},
      {"measurement": "pKi", "setting": "[3]", "result": 6.75},
      {"measurement": "pKi", "setting": "[4]", "result": 5.83}
    ]},
    {"compound": "COC(=O)[C@@H]1C2CCC(C[C@@H]1c1ccc(Cl)c(Cl)c1)N2C", "note": "(some centres undefined)", "values": [
      {"measurement": "pKi", "setting": "[1]", "result": 8.64},
      {"measurement": "pKi", "setting": "[2]", "result": 9.70},
      {"measurement": "pKi", "setting": "[3]", "result": 8.30},
      {"measurement": "pKi", "setting": "[4]", "result": 7.92}
    ]}
  ]
}
